# Test results published in paper PMC2975463 (Biochemistry, 2009).
# “Also recorded” adds a separate entry of the source. Like-named read-outs stand apart in the source and are kept apart here.
# What was measured:
# [1] = molecular target: Bovine XO from buttermilk (Bos taurus, UniProt P80457); assay: Oxidation of 1,N^2-ε-Gua with purified XO; assay type: biochemical; settings: for oxidation by purified bovine XO: result in words
# [2] = Oxidation; assay type: in vitro ADME, rat; settings: for enzymatic oxidation in rat liver cytosol: result in words
# Summary of the method: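 Rat liver cytosol (5 mg/mL) with varied base-adduct concentrations and 0.4% DMSO, prewarmed 5 min at 37 °C, then started with substrate. Etheno-guanine bases: 0.1 M NaOH stocks, 0.8 M potassium phosphate pH 7.6, extracts in 0.1 M NaOH, HPLC-UV at 285 nm. Heptanone base: DMSO stock, room-temperature setup, UV at 300 nm. Km and vmax came from nonlinear one-site binding fits.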
# [3] = molecular target: T1, purine nucleoside phosphorylase (PNP) (Homo sapiens, UniProt P00491); assay: Incubations of 1,N^6-ε-dA and dIno with purified human PNP; assay type: biochemical; settings: dIno versus 1,N^6-ε-dA
# T1 sequence (P00491 1-289): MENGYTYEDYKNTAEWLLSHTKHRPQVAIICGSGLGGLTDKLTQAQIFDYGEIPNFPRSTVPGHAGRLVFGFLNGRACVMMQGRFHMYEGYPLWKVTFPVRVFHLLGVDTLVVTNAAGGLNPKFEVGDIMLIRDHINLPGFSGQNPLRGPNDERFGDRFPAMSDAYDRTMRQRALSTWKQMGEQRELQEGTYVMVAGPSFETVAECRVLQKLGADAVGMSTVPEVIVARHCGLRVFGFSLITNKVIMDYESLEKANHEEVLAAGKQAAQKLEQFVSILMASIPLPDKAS
# [4] = molecular target: T2, xanthine oxidoreductase (XOR) (Rattus norvegicus, UniProt P22985); assay: Effect of XOR and AO inhibitors on 1,N^2-ε-Gua oxidation in rat liver cytosol; assay type: biochemical; settings: result in words
# Summary of the method: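 Rat liver cytosol (5 mg/mL final) in 0.8 M potassium phosphate (pH 7.6) with 0.4% DMSO. Substrate stock was in 0.1 M NaOH; 84 μM substrate was used with increasing inhibitor concentrations. Mixes were prepared on ice, equilibrated 5 min at 37 °C, and started by adding substrate. Extracts were taken up in 0.1 M NaOH for reversed-phase HPLC-UV (285 nm). IC50 was fitted by nonlinear regression (one-site competition).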
# [5] = molecular target: T2, xanthine oxidoreductase (XOR); assay type: biochemical; settings: co-incubation in rat liver cytosol, result in words
# Summary of the method: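 Rat liver cytosol (5 mg/mL final) in 0.1 M potassium phosphate (pH 7.4) with 0.4% DMSO, co-incubated with inhibitors. Substrate stock was in DMSO, and mixes were prepared at room temperature. Reactions were equilibrated 5 min at 37 °C and started by adding substrate. Extracts were dissolved in methanol for C18 HPLC (formic acid water/methanol gradient) with UV at 300 nm.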
# [6] = Glycolytic cleavage of 2′-deoxynucleoside adducts in rat liver cytosol; assay type: in vitro ADME; settings: result in words
# Summary of the method: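 Reactions (ice-prepared) contained 5 mg/mL rat liver cytosol, varied adduct concentrations, 0.4% DMSO and 0.1 M potassium phosphate pH 7.4. One etheno-deoxyadenosine adduct was also run in 0.1 M Tris-HCl pH 7.4 without inorganic phosphate. After 5 min at 37 °C, substrate was added to start. Ice-cold methanol stopped reactions; samples were centrifuged at 200000g for 30 min. Supernatants went to reversed-phase HPLC-UV for base formation.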
# [7] = oxidation in rat liver cytosol; cited from earlier work
# T2 sequence (P22985 whole entry): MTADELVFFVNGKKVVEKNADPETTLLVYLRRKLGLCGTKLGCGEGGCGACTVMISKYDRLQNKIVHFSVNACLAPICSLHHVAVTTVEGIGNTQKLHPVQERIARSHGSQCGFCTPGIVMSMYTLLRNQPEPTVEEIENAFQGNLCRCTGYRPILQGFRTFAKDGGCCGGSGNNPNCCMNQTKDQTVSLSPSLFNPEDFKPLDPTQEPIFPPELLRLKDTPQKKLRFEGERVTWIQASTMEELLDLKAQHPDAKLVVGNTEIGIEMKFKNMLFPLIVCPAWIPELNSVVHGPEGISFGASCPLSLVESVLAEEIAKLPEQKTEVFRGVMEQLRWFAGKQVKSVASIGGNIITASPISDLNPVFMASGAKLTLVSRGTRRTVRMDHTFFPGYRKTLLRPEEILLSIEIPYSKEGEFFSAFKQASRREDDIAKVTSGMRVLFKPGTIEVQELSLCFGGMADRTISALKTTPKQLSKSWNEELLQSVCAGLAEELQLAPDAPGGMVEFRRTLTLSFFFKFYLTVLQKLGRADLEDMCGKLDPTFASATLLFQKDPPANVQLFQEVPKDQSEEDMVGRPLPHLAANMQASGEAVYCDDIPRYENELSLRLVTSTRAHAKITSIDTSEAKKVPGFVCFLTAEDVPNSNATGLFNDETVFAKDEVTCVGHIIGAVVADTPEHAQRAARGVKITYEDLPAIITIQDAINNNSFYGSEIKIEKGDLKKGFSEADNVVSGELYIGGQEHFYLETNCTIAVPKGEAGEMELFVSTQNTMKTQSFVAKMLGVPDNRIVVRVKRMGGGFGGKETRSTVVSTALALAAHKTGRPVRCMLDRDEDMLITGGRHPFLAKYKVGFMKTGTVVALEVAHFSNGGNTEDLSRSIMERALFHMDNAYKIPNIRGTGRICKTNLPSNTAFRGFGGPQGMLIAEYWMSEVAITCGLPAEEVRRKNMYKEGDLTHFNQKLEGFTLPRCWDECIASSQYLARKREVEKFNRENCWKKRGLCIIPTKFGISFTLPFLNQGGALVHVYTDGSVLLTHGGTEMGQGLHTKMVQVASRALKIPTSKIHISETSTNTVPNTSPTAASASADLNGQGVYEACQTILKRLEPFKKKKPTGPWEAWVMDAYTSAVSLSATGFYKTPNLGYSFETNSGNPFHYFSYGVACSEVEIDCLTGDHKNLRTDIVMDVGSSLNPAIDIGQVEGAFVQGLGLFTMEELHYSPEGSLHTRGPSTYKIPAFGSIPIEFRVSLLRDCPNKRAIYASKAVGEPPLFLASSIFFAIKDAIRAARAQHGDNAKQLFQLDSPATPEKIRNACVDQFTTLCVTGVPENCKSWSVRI
# Bovine XO from buttermilk, sequence (P80457 whole entry): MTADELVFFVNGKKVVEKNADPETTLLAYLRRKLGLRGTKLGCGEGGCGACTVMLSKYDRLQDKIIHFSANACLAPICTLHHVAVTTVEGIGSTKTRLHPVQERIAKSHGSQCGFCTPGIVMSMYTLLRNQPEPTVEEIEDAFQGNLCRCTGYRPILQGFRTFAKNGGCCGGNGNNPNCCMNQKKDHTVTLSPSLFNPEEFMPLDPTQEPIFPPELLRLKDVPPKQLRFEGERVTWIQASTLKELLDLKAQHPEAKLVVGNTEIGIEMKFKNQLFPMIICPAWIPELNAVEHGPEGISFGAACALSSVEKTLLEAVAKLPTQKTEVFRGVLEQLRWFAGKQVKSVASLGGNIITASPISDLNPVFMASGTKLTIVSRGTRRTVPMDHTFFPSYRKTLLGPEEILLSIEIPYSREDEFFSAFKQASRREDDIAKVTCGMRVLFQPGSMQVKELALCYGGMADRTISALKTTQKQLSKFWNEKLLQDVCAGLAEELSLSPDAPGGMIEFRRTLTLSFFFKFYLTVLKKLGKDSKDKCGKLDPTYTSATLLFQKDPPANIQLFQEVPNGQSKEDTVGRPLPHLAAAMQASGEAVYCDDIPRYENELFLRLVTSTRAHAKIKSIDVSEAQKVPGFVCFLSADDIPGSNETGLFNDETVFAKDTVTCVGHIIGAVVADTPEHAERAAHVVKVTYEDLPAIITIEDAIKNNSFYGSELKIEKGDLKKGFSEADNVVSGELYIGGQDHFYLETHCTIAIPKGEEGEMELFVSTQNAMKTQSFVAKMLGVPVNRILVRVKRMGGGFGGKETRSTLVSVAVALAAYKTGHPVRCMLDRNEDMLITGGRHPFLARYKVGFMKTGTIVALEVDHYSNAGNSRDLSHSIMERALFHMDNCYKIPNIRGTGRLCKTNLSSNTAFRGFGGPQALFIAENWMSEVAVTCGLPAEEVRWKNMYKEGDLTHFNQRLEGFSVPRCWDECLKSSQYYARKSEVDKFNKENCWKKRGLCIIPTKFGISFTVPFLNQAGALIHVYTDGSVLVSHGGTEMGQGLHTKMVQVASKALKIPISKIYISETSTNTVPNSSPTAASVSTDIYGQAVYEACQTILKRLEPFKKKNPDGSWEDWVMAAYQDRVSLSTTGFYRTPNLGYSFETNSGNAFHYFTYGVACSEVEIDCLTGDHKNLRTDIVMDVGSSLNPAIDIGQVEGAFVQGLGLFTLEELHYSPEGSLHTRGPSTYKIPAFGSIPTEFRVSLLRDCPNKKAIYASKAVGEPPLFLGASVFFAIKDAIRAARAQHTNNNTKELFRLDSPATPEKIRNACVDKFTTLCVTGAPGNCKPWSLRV
compound,measurement,setting,value
"O=c1nc2[nH]ccn2c2nc[nH]c12 [N^2,3-ε-Gua, N^2,3-ethenoguanine]",oxidation by purified bovine XO,[1],did not result in oxidative metabolism
same,enzymatic oxidation in rat liver cytosol,[2],did not result in oxidative metabolism
"1,N^6-ethenoadenine [1,N^6-ε-Ade]",enzymatic oxidation in rat liver cytosol,[2],neither was found to be oxidized
"OC[C@H]1O[C@@H](n2cnc3c(O)ncnc32)C[C@@H]1O [dIno, 2′-deoxyinosine]","efficiency of turnover relative to 1,N^6-ε-dA",[3],approximately 57 fold
"3,N^4-ethenocytosine [3,N^4-ε-Cyt]",enzymatic oxidation in rat liver cytosol,[2],neither was found to be oxidized
Oc1ncnc2[nH]ncc12 [allopurinol],"inhibition of 1,N^2-ε-Gua metabolite production",[4],inhibited; also recorded: complete inhibition
same,"inhibition of heptanone-1,N^2-ε-Gua oxidation",[5],inhibited oxidation
"OC[C@H]1O[C@@H](n2cnc3c2ncn2ccnc32)[C@H](O)[C@@H]1O [1,N^6-ε-adenosine]",glycolytic cleavage in rat liver cytosol,[6],Identical observations
"O=c1c2[nH]cnc2nc2[nH]ccn12 [1,N^2-ε-Gua, 1,N^2-ethenoguanine]",vmax,"[1]; consumption of 1,N^2-ε-Gua by XOR purified from bovine milk, Figure 3 legend",10.1 μmol min^−1 (mg of XOR)^−1
same,vmax,"[1]; consumption of 1,N^2-ε-Gua by purified bovine XO",10.1 μmol min^−1 (mg of XO)^−1
same,oxidation by purified bovine XO,[1],readily consumed
same,vmax,"[2]; oxidation in rat liver cytosol, unit of the text",105 pmol/min/mg
same,vmax,"[2]; oxidation of substrate in rat liver cytosol, unit of Table 1",105000 pmol/min/mg
same,Km,"[2]; rat, rat liver cytosol, pH 7.6",84 µM
same,enzymatic oxidation in rat liver cytosol,[2],substrates for enzymatic oxidation
"O=c1c2[nH]cnc2nc2n1CCCN2 [PGua, 1,N^2-propanoguanine]",enzymatic oxidation in rat liver cytosol,[2],not oxidized
"7-(2-oxoheptyl)-1,N^2-ethenoguanine [heptanone-1,N^2-ε-Gua]",enzymatic oxidation in rat liver cytosol,[2],substrates for enzymatic oxidation
O=c1ccn2c(=O)c3[nH]cnc3nc2[nH]1 [6-oxo-M1G],Km,[7],210 µM
same,vmax,[7],257 nmol/min/mg
